How the values were obtained:
[1] = biological target: Ribosomal protein S6 kinase alpha-1 (Homo sapiens) (UniProt Q15418); experiment: Inhibition of RSK1 assessed as residual activity at 1 uM
[2] = system: Mus musculus; experiment: Toxicity in Rag1 knockout mouse xenografted with human HCT116 cells assessed as body weight loss at 40 mg/kg, ip QD measured on day 7 relative to untreated control; type: organism-based, HCT-116; design: dose 40 mg/kg, route intraperitoneal; settings: in vivo
How it was run: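 Male Rag1−/− mice (age-matched, SPF) inoculated s.c. with 5 × 10⁶ HCT-116 cells in PBS. Dosing started at ~150 mm³ tumours: q.d. i.p. in 7.5% DMSO, 42.5% PEG-400, 20% 2-hydroxypropyl-β-cyclodextrin, 30% water; controls received vehicle. Volume = (L × w²) × π/6, measured three times weekly; bodyweight daily. Treatment stopped if mean weight loss >15%; 1-way ANOVA with Holm–Sidak.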

Chain of Ribosomal protein S6 kinase alpha-1 (Homo sapiens) (Q15418 whole entry): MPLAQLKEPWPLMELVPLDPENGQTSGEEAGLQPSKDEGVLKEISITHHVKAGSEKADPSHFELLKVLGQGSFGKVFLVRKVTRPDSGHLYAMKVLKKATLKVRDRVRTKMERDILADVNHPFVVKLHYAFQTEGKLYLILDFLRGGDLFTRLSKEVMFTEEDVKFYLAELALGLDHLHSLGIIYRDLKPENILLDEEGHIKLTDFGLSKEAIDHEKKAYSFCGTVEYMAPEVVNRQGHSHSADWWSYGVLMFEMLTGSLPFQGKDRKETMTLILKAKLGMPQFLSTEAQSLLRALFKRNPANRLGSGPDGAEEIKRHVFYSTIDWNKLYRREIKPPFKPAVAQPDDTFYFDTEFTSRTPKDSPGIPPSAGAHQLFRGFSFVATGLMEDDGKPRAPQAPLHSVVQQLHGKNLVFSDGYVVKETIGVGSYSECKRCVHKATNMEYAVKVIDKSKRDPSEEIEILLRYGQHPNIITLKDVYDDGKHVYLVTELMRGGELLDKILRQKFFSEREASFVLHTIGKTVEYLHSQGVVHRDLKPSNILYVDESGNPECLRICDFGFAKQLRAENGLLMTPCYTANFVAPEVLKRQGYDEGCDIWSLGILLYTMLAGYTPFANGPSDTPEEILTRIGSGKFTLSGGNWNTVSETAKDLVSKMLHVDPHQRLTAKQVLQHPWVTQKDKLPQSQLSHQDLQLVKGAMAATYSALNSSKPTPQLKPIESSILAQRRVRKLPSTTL

SMILES: Cc1ccc([N+](=O)[O-])cc1S(=O)(=O)N(CCO)/N=C/c1cnn2ccc(C#N)cc12
- Activity [1]: 18%
- Activity [2]: > 15%
